We go through 12 molecules from ChEMBL document CHEMBL1833790, “N-(2-{3-[3,5-bis(trifluoromethyl)phenyl]ureido}ethyl)-glycyrrhetinamide (6b): a novel anticancer glycyrrhetinic acid derivative that targets the proteasome and displays anti-kinase activity” (J Med Chem, 2011).

Calls of active or inactive are those of the source. The calls are words filed in the database; no cut-off is given here. Peptide text beside a SMILES is read from it. * marks the point of attachment. Cbz = O=C(OCc1ccccc1)*

Data set [1] in a line: Chemical stability of the compound in MEM cell culture medium after 7 days by HPLC analysis. Format: physicochemical. The following applies: read-out: Stability. In outline: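 Compound incubated in MEM culture medium at 37 °C for 7 days, then analysed by HPLC on RX-C8 (5 μm) column with MeOH–water 90:10 (0.1% TFA), diode-array detection. Expressed as % of incubated compound recovered.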

The subject of the next data set is A549. The data set can be described thus: Growth inhibition in apoptosis-resistant human A549 after 3 days by MTT assay. Conditions: A549, 72 h. Format: functional. Put shortly: (§1)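 Cells grown in RPMI with 10% heat-inactivated FCS, 4 mM glutamine, gentamicin and penicillin–streptomycin. Drug exposure 3 days, growth read by MTT colorimetric assay. Nine concentrations from 0.01 to 100 μM in semilog steps, six replicates each; IC50 derived per cell line.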

The subject of another data set is SK-MEL-28. The data set can be described thus: Growth inhibition in apoptosis-resistant human SK-MEL-28 after 3 days by MTT assay. Format: functional. Conditions: SK-MEL-28, 72 h. Put shortly:
as §1
A general note: Tetrazolium dyes change colour on reduction, which living cells bring about.

The test system of another data set is T98G. Description: Growth inhibition in apoptosis-resistant human T98G after 3 days by MTT assay. Type of data set: functional. Conditions: 72 h. In outline:
as §1

Data set [2] in a line: Growth inhibition in apoptosis-resistant human U373 after 3 days by MTT assay. Format: functional, U-373MG ATCC. Conditions: U373 MG, 72 h. In outline: as §1
The next data set deals with Hs 683. Description: Growth inhibition in apoptosis-sensitive human Hs683 after 3 days by MTT assay. Type of data set: functional. Conditions: Hs 683, 72 h. Put shortly:
as §1

Another data set has as its system PC-3. The data set can be described thus: Growth inhibition in apoptosis-sensitive human PC3 after 3 days by MTT assay. Format: functional. Conditions: PC-3, 72 h. Put shortly:
as §1

The test system of a further data set is MCF7. Description: Growth inhibition in apoptosis-sensitive human MCF7 after 3 days by MTT assay. Type of data set: functional. The following applies: MCF7, 72 h. Put shortly: as §1
The subject of a further data set is B16-F10. Description: Growth inhibition in mouse B16F10 after 3 days by MTT assay. Type of data set: functional. Conditions: B16-F10, 72 h. Put shortly: as §1
Data set [3] relates to U-373MG ATCC. The data set can be described thus: Inhibition of chymotrypsin-like activity of 20S proteasome in human U373 at 7 uM after 2 days by bioluminescence assay. Format: cell-based. In outline: (§2)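 U373 GBM cells seeded at 5000 cells/mL and grown 48 h, then treated for two days. Cells washed in PBS and permeabilised with 0.025% digitonin. Proteasome-Glo reagent added with Suc-LLVY-Glo (chymotrypsin-like), Z-LRR-Glo (trypsin-like) or Z-nLPnLD-Glo (caspase-like) substrate. Luminescence read after 10 min in the dark and normalised to a parallel MTT viability assay; triplicates. MG-132 at 0.5 μM used as reference.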

The test system of data set [4] is U-373MG ATCC. The data set can be described thus: Inhibition of trypsin-like activity of 20S proteasome in human U373 cells at 7 uM after 2 days by bioluminescence assay. Type of data set: cell-based. Put shortly:
as §2

Data set [5] relates to U-373MG ATCC. The data set can be described thus: Inhibition of caspase-like activity of 20S proteasome in human U373 cells at 7 uM after 2 days by bioluminescence assay. Format: cell-based. Put shortly: as §2
The subject of data set [6] is U-373MG ATCC. Description: Inhibition of chymotrypsin-like activity of 20S proteasome in human U373 cells at 60 uM after 2 days by bioluminescence assay. Format: cell-based. Put shortly:
as §2

Data set [7] relates to U-373MG ATCC. The data set can be described thus: Inhibition of trypsin-like activity of 20S proteasome in human U373 cells at 60 uM after 2 days by bioluminescence assay. Format: cell-based. In outline:
as §2

In data set [8] the test system is U-373MG ATCC. The data set can be described thus: Inhibition of caspase-like activity of 20S proteasome in human U373 cells at 60 uM after 2 days by bioluminescence assay. Format: cell-based. Put shortly: as §2
Data set [9] concerns U-373MG ATCC. The data set can be described thus: Inhibition of chymotrypsin-like activity of 20S proteasome in human U373 cells at 0.5 uM after 2 days by bioluminescence assay. Format: cell-based. In outline:
as §2

Data set [10] relates to U-373MG ATCC. The data set can be described thus: Inhibition of trypsin-like activity of 20S proteasome in human U373 cells at 0.5 uM after 2 days by bioluminescence assay. Format: cell-based. Put shortly:
as §2

The subject of data set [11] is U-373MG ATCC. Description: Inhibition of caspase-like activity of 20S proteasome in human U373 cells at 0.5 uM after 2 days by bioluminescence assay. Format: cell-based. Put shortly:
as §2

One may read the GI50 as the concentration that inhibits growth by half. Read a low GI50 as more potent growth inhibition. Turning to `CC1(C)[C@@H](O)CC[C@]2(C)[C@H]3C(=O)C=C4[C@@H]5C[C@@](C)(C(=O)NCCNC(=O)Nc6ccccc6)CC[C@]5(C)CC[C@@]4(C)[C@]3(C)CC[C@@H]12`, the remaining at 168 h in [1] turned out to be 96%. The GI50 with A549 amounted to 29 µM; in the data set with SK-MEL-28 it was 49 µM; in the data set with T98G, 30 µM; in data set [2], 30 µM; in the data set on Hs 683, 28 µM; with PC-3, 32 µM. Besides, the GI50 is 28 µM with MCF7 and 31 µM in the data set with B16-F10.
As for `COc1cccc(C(=O)NCCNC(=O)[C@@]2(C)CC[C@]3(C)CC[C@]4(C)C(=CC(=O)[C@@H]5[C@@]6(C)CC[C@H](O)C(C)(C)[C@@H]6CC[C@]54C)[C@@H]3C2)c1`, the remaining at 168 h in [1] was found to be 99%. The GI50 in the data set on A549 was determined as 63 µM; in the data set on SK-MEL-28, 42 µM; in the data set with T98G it was 77 µM; in data set [2] it was 75 µM; in the data set with Hs 683, 58 µM; in the data set on PC-3, 72 µM. Besides, the GI50 in the data set on MCF7 was 46 µM; in the data set on B16-F10 it was 31 µM.
With `COc1ccc(CCNC(=O)[C@@]2(C)CC[C@]3(C)CC[C@]4(C)C(=CC(=O)[C@@H]5[C@@]6(C)CC[C@H](O)C(C)(C)[C@@H]6CC[C@]54C)[C@@H]3C2)cc1`, the remaining at 168 h in data set [1] was 91%. The GI50 is 37 µM in the data set on A549; greater than 100 µM in the data set on SK-MEL-28; 68 µM in the data set with T98G; 49 µM in data set [2]; 61 µM with Hs 683; 34 µM in the data set with PC-3. Moreover, the GI50 in the data set with MCF7 came to 36 µM; with B16-F10, 31 µM.
As for `CC1(C)[C@@H](O)CC[C@]2(C)[C@H]3C(=O)C=C4[C@@H]5C[C@@](C)(C(=O)NCCNC(=O)c6ccc(C(F)(F)F)cc6)CC[C@]5(C)CC[C@@]4(C)[C@]3(C)CC[C@@H]12`, in data set [1], the remaining at 168 h came to 95%. For the same molecule, the GI50 in the data set on A549 worked out at 47 µM; in the data set with SK-MEL-28 it was 49 µM; with T98G, 62 µM; in [2] it was 55 µM; with Hs 683, 38 µM; in the data set on PC-3, 53 µM. For the same molecule, the GI50 turned out to be 28 µM in the data set on MCF7 and 36 µM with B16-F10.
Turning to `CC(C)(C)OC(=O)NCCNC(=O)[C@@]1(C)CC[C@]2(C)CC[C@]3(C)C(=CC(=O)[C@@H]4[C@@]5(C)CC[C@H](O)C(C)(C)[C@@H]5CC[C@]43C)[C@@H]2C1`, in data set [1], the remaining at 168 h stood at 93%. For the same molecule, the GI50 in the data set with A549 came out at 43 µM; in the data set on SK-MEL-28 it was 60 µM; in the data set on T98G, 73 µM; in [2] it was 57 µM; with Hs 683, 63 µM; with PC-3, 41 µM. The values for the GI50 in the data set on MCF7 and with B16-F10 were 37 µM and 48 µM, respectively.
With `CC1(C)[C@@H](O)CC[C@]2(C)[C@H]3C(=O)C=C4[C@@H]5C[C@@](C)(C(=O)NCCNC(=O)c6ccc(F)cc6)CC[C@]5(C)CC[C@@]4(C)[C@]3(C)CC[C@@H]12`, the remaining at 168 h in data set [1] is 98%. Moreover, the GI50 is 28 µM in the data set with A549; 37 µM in the data set with SK-MEL-28; 35 µM in the data set with T98G; 29 µM in [2]; 31 µM with Hs 683; 30 µM with PC-3. The 50% growth inhibitory concentration (GI50) in the data set on MCF7 came to 25 µM; with B16-F10 it was 28 µM.
As to `CC(C)C[C@@H](C=O)NC(=O)[C@H](CC(C)C)NC(=O)[C@H](CC(C)C)NC(=O)OCc1ccccc1` (Cbz-Leu-Leu-Leu-aldehyde), the inhibition entry in the data set on U-373MG ATCC [3], in the data set with U-373MG ATCC [4], with U-373MG ATCC [5], in the data set on U-373MG ATCC [6], in the data set with U-373MG ATCC [7] and in the data set with U-373MG ATCC [8] was “Active” each time. The inhibition result in the data set on U-373MG ATCC [9], with U-373MG ATCC [10] and in the data set on U-373MG ATCC [11] was “Active” in each case.
Consider `CSCCCNC(=S)NCCNC(=O)[C@@]1(C)CC[C@]2(C)CC[C@]3(C)C(=CC(=O)[C@@H]4[C@@]5(C)CC[C@H](O)C(C)(C)[C@@H]5CC[C@]43C)[C@@H]2C1`, for which the remaining at 168 h in data set [1] was 93%. Besides, the GI50 with A549 is 38 µM; in the data set on SK-MEL-28, 33 µM; in the data set with T98G it was 35 µM; in data set [2], 35 µM; with Hs 683, 36 µM; in the data set on PC-3 it was 39 µM. Further, the GI50 in the data set with MCF7 came to 30 µM; in the data set on B16-F10, 33 µM.
Take `CC1(C)[C@@H](O)CC[C@]2(C)[C@H]3C(=O)C=C4[C@@H]5C[C@@](C)(C(=O)NCCNC(=O)c6ccc(C#N)cc6)CC[C@]5(C)CC[C@@]4(C)[C@]3(C)CC[C@@H]12`: in data set [1], the remaining at 168 h was 92%. The GI50 in the data set with A549 was determined as 68 µM; in the data set on SK-MEL-28 it was 35 µM; in the data set with T98G, 77 µM; in data set [2], 76 µM; in the data set with Hs 683, 67 µM; in the data set with PC-3, 72 µM. For the same molecule, the figures for the GI50 in the data set on MCF7 and with B16-F10 were 27 µM and 31 µM, respectively.
`CCOC(=O)CCNC(=O)NCCNC(=O)[C@@]1(C)CC[C@]2(C)CC[C@]3(C)C(=CC(=O)[C@@H]4[C@@]5(C)CC[C@H](O)C(C)(C)[C@@H]5CC[C@]43C)[C@@H]2C1`: the remaining at 168 h in data set [1] was 99%. Moreover, the GI50 in the data set with A549 worked out at 29 µM; in the data set with SK-MEL-28, 65 µM; in the data set on T98G it was 71 µM; in data set [2] it was 42 µM; in the data set with Hs 683, 42 µM; in the data set with PC-3, 46 µM. The GI50 with MCF7 came out at 42 µM; in the data set on B16-F10 it was 41 µM.
Regarding `CC1(C)[C@@H](O)CC[C@]2(C)[C@H]3C(=O)C=C4[C@@H]5C[C@@](C)(C(=O)NCCc6ccc(F)cc6)CC[C@]5(C)CC[C@@]4(C)[C@]3(C)CC[C@@H]12`, in [1], the remaining at 168 h was found to be 95%. Besides, the GI50 is 33 µM in the data set with A549; 82 µM in the data set with SK-MEL-28; 46 µM in the data set on T98G; 42 µM in [2]; 56 µM in the data set with Hs 683; 33 µM in the data set on PC-3. The GI50 in the data set with MCF7 came out at 31 µM; in the data set on B16-F10, 32 µM.
In the case of `CSc1ccc(C(=O)NCCNC(=O)[C@@]2(C)CC[C@]3(C)CC[C@]4(C)C(=CC(=O)[C@@H]5[C@@]6(C)CC[C@H](O)C(C)(C)[C@@H]6CC[C@]54C)[C@@H]3C2)cc1`, in data set [1], the remaining at 168 h worked out at 99%. In addition, the GI50 with A549 is 37 µM; in the data set with SK-MEL-28, 38 µM; in the data set with T98G it was 54 µM; in data set [2] it was 37 µM; with Hs 683, 36 µM; in the data set on PC-3 it was 47 µM. In addition, the GI50 with MCF7 came to 30 µM; in the data set with B16-F10, 31 µM.
